Source: ChEMBL document CHEMBL4007453, “Identification of Non-Nucleoside Inhibitors of the Respiratory Syncytial Virus Polymerase Complex” (J Med Chem, 2017)
Converted amounts (≈) assume the structure as drawn. “And” between values parts separate entries of the source, which are not always exact repeats. Equal values may be shown once.

How the values were obtained:
[1] = Antiviral activity against influenza A virus (A/WSN/1933(H1N1)) infected in MDCK cells assessed as reduction in viral replication measured after […] by bioluminescence assay; format: functional, cell-based
[2] = Inhibition of recombinant Respiratory syncytial virus-A2-L19F RNA-dependent RNA polymerase complex D489E mutant transfected with firefly luciferase gene at SMASh domain in human BEAS2B cells infected with Respiratory syncytial virus-A2-L19F assessed as reduction in viral replication measured after […] by bioluminescence assay; format: cell-based
Summary of the method: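 BEAS-2B cells (1.5×10^4/well) received 3-fold serial compound dilutions prepared in three repeats (top concentration 10 µM) and were infected with firefly-luciferase/SMASh reporter RSV-A2-L19F D489E (MOI 0.1). Luminescence was converted to % inhibition against four-replicate positive and negative controls per plate. EC50 came from four-parameter variable-slope regression.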

Liver [3] = assay: Drug metabolism in mouse liver microsomes assessed as 5-(3-Methylfuran-2-carbonyl)-5,6,7,8-tetrahydro-4H-pyrazolo-[1,5-a][1,4]diazepine-2-carboxylic Acid formation at 1 uM by LC-MS analysis; format: ADME, microsome
Liver [4] = assay: Half life in mouse liver microsomes at 1 uM in presence of NADPH by LC-MS analysis; format: ADME, microsome
Summary of the method: (§1)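 Test article at 1 µM final was incubated in triplicate at 37°C with shaking (150 rpm) with mouse or human liver S9 or microsomes (0.5 mg total protein), with Phase I oxidation and Phase II glucuronidation cofactors. Cofactor-free and microsome-free controls were run, sampled only at 0 and 120 min. Other sampling was at 0, 15, 30, 60 and 120 min into organic internal standard solution.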

Liver [5] = assay: Half life in mouse liver microsomes at 1 uM in absence of NADPH by LC-MS analysis; format: ADME, microsome; summary of the method: as §1
[6] = test system: Vesicular stomatitis virus; assay: Antiviral activity against Vesicular stomatitis virus assessed as reduction in viral replication measured after […] by bioluminescence assay; format: functional
[7] = Aqueous solubility of the compound in citrate buffer at pH 3 after 90 mins by laser nephelometric method; format: physicochemical
Summary of the method: (§2)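 Stocks of 30 mg/mL in DMSO were serially diluted in DMSO, then into buffer to final 300 down to 1.5 µg/mL at 1% final DMSO. Diluent was PBS for pH 7.4 and citrate buffer for pH 3 and 5. Plates stood 90 min at ambient temperature. Forward-scatter laser nephelometry gave the concentration at which precipitation began.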

[8] = Aqueous solubility of the compound in citrate buffer at pH 5 after 90 mins by laser nephelometric method; format: physicochemical; summary of the method: as §2
BEAS-2B = assay: Cytotoxicity against human BEAS2B cells after 48 hrs by PrestoBlue staining based fluorescence assay; format: cell-based
Summary of the method: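 Uninfected BEAS-2B cells were exposed to compound for 48 h at 37°C. PrestoBlue was added and incubated 90 min at 37°C, then fluorescence was read (ex 560 nm, em 590 nm). Cytotoxic was defined as metabolic activity <70% of vehicle control. Highest concentration assessed for cytotoxicity was 90 µM, and CC50 came from four-parameter variable slope regression.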

Liver [9] = assay: Half life in human liver microsomes at 1 uM by LC-MS analysis; format: ADME, microsome; summary of the method: as §1
[10] = Selectivity index, ratio of CC50 for human BEAS2B cells to EC50 for inhibition of recombinant mkate-tagged-Respiratory syncytial virus-A2-L19F RNA-dependent RNA polymerase complex D489E mutant in human BEAS2B cells infected with Respiratory syncytial virus-A2-L19F; format: toxicity, cell-based; conditions: read-out: Ratio CC50/EC50
Summary of the method: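 SI is CC50/EC50 in BEAS-2B cells. EC50 came from reporter RSV dose-response, 3-fold dilutions, top 10 µM. […] Both values from four-parameter variable-slope regression.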

[11] = test system: Respiratory syncytial virus; assay: Inhibition of Respiratory syncytial virus-A2-L19F RNA-dependent RNA polymerase complex D489E mutant in human BEAS2B cells infected with Respiratory syncytial virus-A2-L19F by firefly luciferase reporter-based RSV minigenome assay; format: cell-based
[12] = Aqueous solubility of the compound in phosphate buffered saline at pH 7.4 after 90 mins by laser nephelometric method; format: physicochemical; summary of the method: as §2
[13] = test system: Respiratory syncytial virus; assay: Inhibition of recombinant mkate-tagged-Respiratory syncytial virus-A2-L19F RNA-dependent RNA polymerase complex D489E mutant in human BEAS2B cells infected with Respiratory syncytial virus-A2-L19F assessed as reduction in RSV-N mRNA level measured after 20 hrs by RT-qPCR analysis; format: cell-based
Summary of the method: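 Cells infected with mKate recRSV-A2-L19F (MOI 3 particles/cell) and exposed to compound at 0.1–10 µM, or DMSO, at 37°C for 20 h. RT-qPCR of RSV N mRNA, with melt-curve check. ΔΔCT calculated against GAPDH and normalised to DMSO controls. Three independent experiments, each in duplicate; mean ± SD.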

Liver [14] = assay: Half life in mouse liver S9 fraction at 1 uM by LC-MS analysis; format: ADME, tissue-based; conditions: s9, 1 µM; summary of the method: as §1
[15] = Inhibition of recombinant mkate-tagged-Respiratory syncytial virus-A2-L19F RNA-dependent RNA polymerase D489E mutant in human BEAS2B cells infected with Respiratory syncytial virus-A2-L19F assessed as reduction in progeny release measured after 48 hrs postinfection by fluorescence assay based progeny virus yield-based dose-response assay; format: cell-based; conditions: BEAS-2B
Summary of the method: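 Cells in 12-well format infected with mKate-expressing recRSV-A2-L19F (MOI 0.05 particles/cell) in the presence of serial compound dilutions at 37°C. Cell-associated progeny harvested 48 h post-infection and released by one freeze/thaw cycle. Titres determined by TCID50 titration. Two repeats; EC50 derived by regression.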

Plasma [16] = assay: Half life in human plasma at 1 uM by LC-MS analysis; format: ADME, cell-free
Plasma [17] = assay: Half life in mouse plasma at 1 uM by LC-MS analysis; format: ADME, cell-free
Liver [18] = assay: Half life in human liver S9 fraction at 1 uM by LC-MS analysis; format: ADME, tissue-based; conditions: s9, 1 µM; summary of the method: as §1
Liver [19] = assay: Half life in mouse liver microsomes at 1 uM by LC-MS analysis; format: ADME, microsome; summary of the method: as §1
[20] = human respiratory syncytial virus, A2-L19F, BEAS-2B, 40 min

| Compound | solubility kinetic at 1.5 h [7] [µg/mL] | solubility kinetic at 1.5 h [8] [µg/mL] | CC50 (BEAS-2B) [nM] | t1/2 (Liver [9]) [h] | selectivity ratio [10] | solubility kinetic at 1.5 h [12] [µg/mL] | t1/2 (Liver [14]) [h] | EC50 [2, 20] [nM] | further results |
| --- | --- | --- | --- | --- | --- | --- | --- | --- | --- |
| Cc1ccoc1C(=O)N1CCCn2nc(C(=O)Nc3ccccc3)cc2C1 | 74 (≈ 203 µM) | 75 (≈ 206 µM) | 8300 | 4.7 | 40 | 63 (≈ 173 µM) | 0.25 |  | EC50 [1]: > 20000 nM; EC50 [2]: 200 to 210 nM and 840 nM; Drug metabolism (Liver [3]): Metabolite_Detected; t1/2 (Liver [4]): 0.25 h; t1/2 (Liver [5]): 0.25 h; EC50 [6]: > 20000 nM; inhibition [11]: Dose-dependent effect; inhibition [13]: Dose-dependent effect; EC50 [15]: 540 nM |
| Cc1ccoc1C(=O)N1CCCn2nc(C(=O)Nc3ccccc3F)cc2C1 | 75 (≈ 196 µM) | 51 (≈ 133 µM) | 1100 | 5.3 | 22 | 30 (≈ 78.5 µM) | 0.183 | 50 | t1/2 (Plasma [16]): > 24 h; t1/2 (Plasma [17]): 2.4 h; t1/2 (Liver [18]): 7 h |
| Cc1ccoc1C(=O)N1CCCn2nc(C(=O)Nc3ccc(F)cc3Cl)cc2C1 |  |  | 30000 | 3.6 | 500 |  |  | 60 | t1/2 (Liver [19]): 4 min |
